Test results taken from ChEMBL document CHEMBL5303300, “EUbOPEN Chemogenomics Library - Multiplex” (2023).
“And” between values parts separate entries of the source, which are not always exact repeats. Equal entries are not always repeated.

System: U2OS
Assay: Multiplex assay against U2OS
Assay type: toxicity, cell-based
Conditions: human, number of replicates 2
Procedure, shortened: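 Four dyes were applied at seeding to live cells: Hoechst33342, BioTracker Green Microtubule Cytoskeleton Dye, MitoTracker Red and Annexin V Alexa Fluor 680. Imaging after compound addition used a CQ1 microscope at 37°C and 5% CO2. CellPathfinder machine-learning gating then sorted cells into Hoechst high-intensity objects or normal cells, normal cells into healthy, pyknosed or fragmented nuclei, and pyknosed cells into mitotic or apoptotic, with tubulin, mitochondrial-mass and membrane-permeability phenotypes given as per cents of healthy-nucleus cells.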

[1] = 12 h, 1 µM, compound concentration 1 uM
[2] = 12 h, 10 µM, compound concentration 10 uM
[3] = 24 h, 1 µM, compound concentration 1 uM
[4] = 24 h, 10 µM, compound concentration 10 uM
[5] = 48 h, 1 µM, compound concentration 1 uM
[6] = 48 h, 10 µM, compound concentration 10 uM

## Cl.Clc1ccc2nsnc2c1NC1=NCCN1 [TIZANIDINE HYDROCHLORIDE]
[1]
  Population Apoptotic (%): 50% and 55%
  Population Fragmented Nuclei (%): 14% and 4%
  Population Healthy Nuclei (%): 75% and 86%
  Population Hoechst High Intensity Objects (%): 0%
  Population Membrane Permeable-Phenotype (%): 0% and 1%
  Population Mitochondria Different-Phenotype (%): 3% and 0%
  Population Mitotic Cells (%): 50% and 44%
  Population Normal (%): 100%
  Population Pyknosed Nuclei (%): 9%
  Population Tubulin-Different-Phenotype (%): 100% and 96%
[2]
  Population Fragmented Nuclei (%): 7% and 4%
  Population Healthy Nuclei (%): 89% and 87%
  Population Hoechst High Intensity Objects (%): 0%
  Population Membrane Permeable-Phenotype (%): 2% and 0%
  Population Mitochondria Different-Phenotype (%): 0%
  Population Normal (%): 100%
  Population Pyknosed Nuclei (%): 2% and 8%
  Population Tubulin-Different-Phenotype (%): 68% and 97%
[3]
  Population Apoptotic (%): 100% and 58%
  Population Fragmented Nuclei (%): 8% and 3%
  Population Healthy Nuclei (%): 85% and 89%
  Population Hoechst High Intensity Objects (%): 1% and 0%
  Population Membrane Permeable-Phenotype (%): 1%
  Population Mitochondria Different-Phenotype (%): 0% and 1%
  Population Normal (%): 98% and 100%
  Population Pyknosed Nuclei (%): 6% and 7%
  Population Tubulin-Different-Phenotype (%): 100% and 95%
[4]
  Population Fragmented Nuclei (%): 10% and 2%
  Population Healthy Nuclei (%): 89% and 92%
  Population Hoechst High Intensity Objects (%): 0%
  Population Membrane Permeable-Phenotype (%): 0% and 1%
  Population Mitochondria Different-Phenotype (%): 0%
  Population Normal (%): 100%
  Population Pyknosed Nuclei (%): 0% and 5%
  Population Tubulin-Different-Phenotype (%): 77% and 96%
[5]
  Population Apoptotic (%): 40%
  Population Fragmented Nuclei (%): 11%
  Population Healthy Nuclei (%): 78%
  Population Hoechst High Intensity Objects (%): 1%
  Population Membrane Permeable-Phenotype (%): 3%
  Population Mitochondria Different-Phenotype (%): 0%
  Population Mitotic Cells (%): 60%
  Population Normal (%): 98%
  Population Pyknosed Nuclei (%): 10%
  Population Tubulin-Different-Phenotype (%): 97%
  Total Cell Count: 99
[6]
  Population Apoptotic (%): 88% and 38%
  Population Fragmented Nuclei (%): 4% and 2%
  Population Healthy Nuclei (%): 84% and 92%
  Population Hoechst High Intensity Objects (%): 0%
  Population Membrane Permeable-Phenotype (%): 2% and 0%
  Population Mitochondria Different-Phenotype (%): 0%
  Population Normal (%): 100%
  Population Pyknosed Nuclei (%): 10% and 4%
  Population Tubulin-Different-Phenotype (%): 72% and 99%

## CNS(=O)(=O)c1ccc(N(C)C)c(Nc2ncnc3cc(OC)c(OC)cc23)c1
[1]
  Population Apoptotic (%): 100% and 61%
  Population Healthy Nuclei (%): 73% and 84%
  Population Hoechst High Intensity Objects (%): 0%
  Population Membrane Permeable-Phenotype (%): 0%
  Population Mitochondria Different-Phenotype (%): 0%
  Population Normal (%): 100% and 99%
  Population Pyknosed Nuclei (%): 11% and 12%
  Population Tubulin-Different-Phenotype (%): 73% and 87%
[2]
  Population Apoptotic (%): 50% and 64%
  Population Healthy Nuclei (%): 44% and 86%
  Population Hoechst High Intensity Objects (%): 0%
  Population Membrane Permeable-Phenotype (%): 3% and 2%
  Population Mitochondria Different-Phenotype (%): 0% and 2%
  Population Mitotic Cells (%): 50% and 35%
  Population Normal (%): 100%
  Population Pyknosed Nuclei (%): 20% and 10%
  Population Tubulin-Different-Phenotype (%): 42% and 64%
  Total Cell Count: 59 and 156
[3]
  Population Apoptotic (%): 60% and 71%
  Population Healthy Nuclei (%): 60% and 88%
  Population Hoechst High Intensity Objects (%): 0%
  Population Membrane Permeable-Phenotype (%): 5% and 1%
  Population Mitochondria Different-Phenotype (%): 0% and 1%
  Population Mitotic Cells (%): 40% and 28%
  Population Normal (%): 100%
  Population Pyknosed Nuclei (%): 16% and 9%
  Population Tubulin-Different-Phenotype (%): 72% and 88%
[4]
  Population Apoptotic (%): 87% and 63%
  Population Healthy Nuclei (%): 66% and 82%
  Population Hoechst High Intensity Objects (%): 0%
  Population Membrane Permeable-Phenotype (%): 5% and 3%
  Population Mitochondria Different-Phenotype (%): 5% and 1%
  Population Mitotic Cells (%): 12% and 36%
  Population Normal (%): 100% and 99%
  Population Pyknosed Nuclei (%): 13% and 14%
  Population Tubulin-Different-Phenotype (%): 51% and 64%
[5]
  Population Apoptotic (%): 50% and 76%
  Population Healthy Nuclei (%): 69% and 90%
  Population Hoechst High Intensity Objects (%): 0%
  Population Membrane Permeable-Phenotype (%): 4% and 0%
  Population Mitochondria Different-Phenotype (%): 2% and 0%
  Population Mitotic Cells (%): 50% and 23%
  Population Normal (%): 100%
  Population Pyknosed Nuclei (%): 10% and 5%
  Population Tubulin-Different-Phenotype (%): 82% and 92%
[6]
  Population Apoptotic (%): 83% and 66%
  Population Healthy Nuclei (%): 52% and 78%
  Population Hoechst High Intensity Objects (%): 0%
  Population Membrane Permeable-Phenotype (%): 13% and 5%
  Population Mitochondria Different-Phenotype (%): 1% and 5%
  Population Mitotic Cells (%): 16% and 33%
  Population Normal (%): 99%
  Population Pyknosed Nuclei (%): 11% and 14%
  Population Tubulin-Different-Phenotype (%): 58% and 68%

## COc1ccc(F)c(F)c1C(=O)c1cnc(NC2CCN(S(C)(=O)=O)CC2)nc1N [RG-547]
[1]
  Population Apoptotic (%): 25% and 66%
  Population Fragmented Nuclei (%): 21% and 7%
  Population Healthy Nuclei (%): 68% and 81%
  Population Hoechst High Intensity Objects (%): 0% and 1%
  Population Membrane Permeable-Phenotype (%): 7% and 3%
  Population Mitochondria Different-Phenotype (%): 3% and 2%
  Population Mitotic Cells (%): 75% and 33%
  Population Normal (%): 100% and 98%
  Population Pyknosed Nuclei (%): 10%
  Population Tubulin-Different-Phenotype (%): 69% and 80%
[2]
  Population Apoptotic (%): 77% and 70%
  Population Fragmented Nuclei (%): 20% and 12%
  Population Healthy Nuclei (%): 44% and 42%
  Population Hoechst High Intensity Objects (%): 0% and 1%
  Population Membrane Permeable-Phenotype (%): 9% and 14%
  Population Mitochondria Different-Phenotype (%): 0% and 6%
  Population Mitotic Cells (%): 22% and 30%
  Population Normal (%): 100% and 98%
  Population Pyknosed Nuclei (%): 36% and 44%
  Population Tubulin-Different-Phenotype (%): 72% and 57%
[3]
  Population Apoptotic (%): 57% and 70%
  Population Fragmented Nuclei (%): 13% and 9%
  Population Healthy Nuclei (%): 66% and 77%
  Population Hoechst High Intensity Objects (%): 0%
  Population Membrane Permeable-Phenotype (%): 4%
  Population Mitochondria Different-Phenotype (%): 4% and 3%
  Population Mitotic Cells (%): 42% and 30%
  Population Normal (%): 100% and 99%
  Population Pyknosed Nuclei (%): 19% and 12%
  Population Tubulin-Different-Phenotype (%): 66% and 79%
[4]
  Population Apoptotic (%): 85%
  Population Fragmented Nuclei (%): 15% and 12%
  Population Healthy Nuclei (%): 41% and 32%
  Population Hoechst High Intensity Objects (%): 0% and 2%
  Population Membrane Permeable-Phenotype (%): 21% and 12%
  Population Mitochondria Different-Phenotype (%): 21% and 12%
  Population Mitotic Cells (%): 15% and 14%
  Population Normal (%): 100% and 97%
  Population Pyknosed Nuclei (%): 43% and 54%
  Population Tubulin-Different-Phenotype (%): 68% and 72%
[5]
  Population Apoptotic (%): 85%
  Population Fragmented Nuclei (%): 30% and 20%
  Population Healthy Nuclei (%): 39% and 65%
  Population Hoechst High Intensity Objects (%): 0%
  Population Membrane Permeable-Phenotype (%): 11% and 2%
  Population Mitochondria Different-Phenotype (%): 5% and 1%
  Population Mitotic Cells (%): 14%
  Population Normal (%): 100% and 99%
  Population Pyknosed Nuclei (%): 30% and 13%
  Population Tubulin-Different-Phenotype (%): 66% and 75%
[6]
  Population Apoptotic (%): 94% and 87%
  Population Fragmented Nuclei (%): 14% and 10%
  Population Healthy Nuclei (%): 11% and 2%
  Population Hoechst High Intensity Objects (%): 5% and 0%
  Population Mitotic Cells (%): 5% and 12%
  Population Normal (%): 94% and 100%
  Population Pyknosed Nuclei (%): 74% and 86%
  Population Tubulin-Different-Phenotype (%): 88% and 100%
